From ChEMBL document CHEMBL1147458, “Lead identification of a potent benzopyranone selective estrogen receptor modulator” (Bioorg Med Chem Lett, 2004)

Assays:
U2OS = test: Ability to inhibit release of interleukin-6 from U2OS cell lines transfected with estrogen receptor alpha; type: functional, cell-based; conditions: Homo sapiens
Outline: (§1)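 Estrogen-receptor-negative osteosarcoma U2OS cells, transfected with ER-α, were screened for inhibition of IL-6 cytokine release.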

MCF7 = test: Antiproliferative activity against MCF-7 cell line; type: functional, cell-based; conditions: Homo sapiens
[1] = Concentration required for inhibition of Interleukin-6 in U20S cells was determined; type: cell-based; outline: as §1

| SMILES | IC50 (U2OS) [nM] | IC50 (MCF7) [nM] | IC50 [1] [nM] |
| --- | --- | --- | --- |
| CCCc1c(Cc2c(F)cccc2Cl)c(=O)oc2cc(O)ccc12 |  |  | 300 |
| O=c1oc2cc(O)ccc2c(-c2ccc(OCCCCN3CCCCC3)cc2)c1-c1ccccc1 | 69 | 134 |  |
| O=c1oc2cc(O)ccc2c(-c2ccc(OCCCN3CCCCC3)cc2)c1-c1ccccc1 | 355 | 335 |  |
| O=c1oc2cc(O)ccc2c(Cc2ccc(OCCCCN3CCCCC3)cc2)c1-c1ccccc1 | 5 | 13 |  |
| O=c1oc2cc(O)ccc2c(-c2cccc(OCCCCCN3CCCCC3)c2)c1-c1ccccc1 | 11 | 15 |  |
| O=c1oc2cc(O)ccc2c(-c2ccc(OCCN3CCCCC3)cc2)c1-c1ccccc1 | 505 | 425 |  |
| CC/C(=C(\c1ccc(O)cc1)c1ccc(OCCN(C)C)cc1)c1ccccc1 | 1.9 | 24 |  |
| O=c1oc2cc(O)ccc2c(-c2cccc(OCCN3CCCCC3)c2)c1-c1ccccc1 | 12 | 85 |  |
| O=c1oc2cc(O)ccc2c(-c2ccc(OCCCCCN3CCCCC3)cc2)c1-c1ccccc1 | 114 | 335 |  |
| O=c1oc2cc(O)ccc2c(-c2ccc(OCCCCCCN3CCCCC3)cc2)c1-c1ccccc1 | 145 | 720 |  |

Results, then the compound that gave them:

| IC50 (U2OS) [nM] | IC50 (MCF7) [nM] | IC50 [1] [nM] | SMILES |
| --- | --- | --- | --- |
| 1.5 | 9.5 |  | O=c1oc2cc(O)ccc2c(-c2cccc(OCCCN3CCCCC3)c2)c1-c1ccccc1 |
| 3.2 | 12 |  | O=c1oc2cc(O)ccc2c(-c2cccc(OCCCCN3CCCCC3)c2)c1-c1ccccc1 |
| 4.4 | 18 |  | O=c1oc2cc(O)ccc2c(Cc2ccc(OCCCN3CCCCC3)cc2)c1-c1ccccc1 |
| 0.38 | 7.7 |  | O=c1oc2cc(O)ccc2c(Cc2ccc(OCCN3CCCCC3)cc2)c1-c1ccccc1 |
| 3.1 | 4.9 |  | O=C(c1ccc(OCCN2CCCCC2)cc1)c1c(-c2ccc(O)cc2)sc2cc(O)ccc12 [RALOXIFENE] |
